Data: ChEMBL document CHEMBL3593224, “Design, synthesis and biological evaluation of a novel series of peripheral-selective noradrenaline reuptake inhibitor” (Bioorg Med Chem, 2015)
Calls of active or inactive are those of the source. The rule behind the calls is not given here.

Tests used:
Homo sapiens [1] = species on record: Homo sapiens; experiment: Selectivity index, ratio of IC50 for human SERT to IC50 for human NET
Procedure, shortened: (§1)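 Ratio of IC50s from two [3H]-uptake assays in CHO cells (SERT or human NET expressing), seeded overnight in HEPES-buffered saline with glucose and 0.5% BSA. Radioligand added from 200 nM dilutions. SERT: [3H]-5-hydroxytryptamine, 20 min. NET: [3H]-norepinephrine, 45 min. Washed, scintillation counted; IC50 with 95% CI, n=2.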

Rattus norvegicus [2] = experiment: In-vivo occupancy at NET in Sprague-Dawley rat brain cortex at 3 mg/kg, iv by [3H]-nisoxetine […] assay; assay type: functional
Procedure, shortened: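 Female Sprague-Dawley rats under urethane anaesthesia (i.p.) got compound i.v. The left cortex was removed 20 min later and homogenised in Tris-Cl pH 7.5/NaCl/KCl buffer. Membranes at 4 mg/mL protein were incubated 1 h at room temperature with [3H]-nisoxetine (25 nmol/L solution), with desipramine for nonspecific binding. Filtered on GF/B; occupancy taken against vehicle specific binding (100%).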

[3] = biological target: Sodium-dependent dopamine transporter (Homo sapiens, UniProt Q01959); experiment: Inhibition of human DAT expressed in CHOK1 cells incubated for 60 mins by [3H]-dopamine uptake assay; assay type: cell-based, CHO-K1
Chain of Sodium-dependent dopamine transporter (Q01959 whole entry): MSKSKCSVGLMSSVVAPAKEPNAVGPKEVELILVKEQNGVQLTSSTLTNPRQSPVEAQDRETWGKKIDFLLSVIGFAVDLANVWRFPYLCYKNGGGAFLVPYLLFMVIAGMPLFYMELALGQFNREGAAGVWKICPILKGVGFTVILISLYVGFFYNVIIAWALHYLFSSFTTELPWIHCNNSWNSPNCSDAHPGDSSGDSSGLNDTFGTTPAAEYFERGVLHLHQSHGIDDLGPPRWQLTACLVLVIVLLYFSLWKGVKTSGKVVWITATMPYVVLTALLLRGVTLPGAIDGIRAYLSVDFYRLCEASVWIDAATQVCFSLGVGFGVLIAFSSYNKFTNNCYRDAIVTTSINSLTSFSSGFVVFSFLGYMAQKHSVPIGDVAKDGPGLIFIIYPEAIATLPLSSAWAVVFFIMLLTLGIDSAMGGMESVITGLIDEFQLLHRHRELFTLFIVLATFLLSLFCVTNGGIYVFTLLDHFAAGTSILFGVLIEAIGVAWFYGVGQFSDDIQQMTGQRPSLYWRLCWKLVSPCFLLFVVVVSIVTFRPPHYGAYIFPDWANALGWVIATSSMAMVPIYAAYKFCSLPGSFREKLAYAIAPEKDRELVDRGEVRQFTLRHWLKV
Procedure, shortened: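 CHO cells stably expressing human DAT, grown in Ham/F12 with 10% FBS, seeded 3 × 10^5 cells/mL and cultured overnight. Compound added in buffer (NaCl, KCl, KH2PO4, MgSO4, 10 mM HEPES, CaCl2, glucose, 0.5% BSA), then [3H]-dopamine (200 nM stock, with 10 µM cold dopamine stock); 60 min uptake, PBS wash, scintillation count. 100 µM nomifensine as 100% inhibition; IC50 with 95% CI, n=2.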

Homo sapiens [4] = species on record: Homo sapiens; experiment: Selectivity index, ratio of IC50 for human DAT to IC50 for human NET
Procedure, shortened: as §1, with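 “stably expressing human DAT” for “(SERT”, “NET,” for “human NET expressing),”, “DAT: [3H]-dopamine plus cold dopamine (10 µM dilution), 60” for “SERT: [3H]-5-hydroxytryptamine, 20”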

[5] = biological target: Sodium-dependent noradrenaline transporter (Homo sapiens, UniProt P23975); experiment: Inhibition of human NET expressed in CHOK1 cells incubated for 45 mins by [3H]-norepinephrine uptake assay; assay type: cell-based, CHO-K1
Chain of Sodium-dependent noradrenaline transporter (P23975 whole entry): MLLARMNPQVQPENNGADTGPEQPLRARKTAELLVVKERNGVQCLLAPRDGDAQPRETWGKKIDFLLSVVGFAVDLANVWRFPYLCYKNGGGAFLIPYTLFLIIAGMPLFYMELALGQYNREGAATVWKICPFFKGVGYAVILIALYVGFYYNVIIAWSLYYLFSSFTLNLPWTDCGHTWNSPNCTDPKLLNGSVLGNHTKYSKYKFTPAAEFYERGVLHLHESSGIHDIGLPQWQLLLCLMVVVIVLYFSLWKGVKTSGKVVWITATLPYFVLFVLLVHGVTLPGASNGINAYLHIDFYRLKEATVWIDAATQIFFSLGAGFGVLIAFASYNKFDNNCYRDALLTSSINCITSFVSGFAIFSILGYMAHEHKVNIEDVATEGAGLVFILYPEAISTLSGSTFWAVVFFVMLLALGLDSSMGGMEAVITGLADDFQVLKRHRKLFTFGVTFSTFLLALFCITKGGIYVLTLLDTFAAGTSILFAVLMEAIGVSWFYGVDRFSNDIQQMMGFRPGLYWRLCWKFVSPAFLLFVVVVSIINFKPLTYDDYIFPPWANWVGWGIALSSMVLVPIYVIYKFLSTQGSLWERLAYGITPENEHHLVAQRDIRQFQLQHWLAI
Procedure, shortened: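 Human NET stably expressed in CHO cells (Ham/F12, 10% FBS), seeded 3 × 10^5 cells/mL, overnight culture. In HEPES-buffered salt/glucose buffer with 0.5% BSA, compound then [3H]-norepinephrine (diluted to 200 nM before addition) added; uptake 45 min, two PBS washes, scintillation counting. 10 µM desipramine taken as 100% inhibition; IC50 and 95% confidence interval from n=2.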

[6] = biological target: Sodium-dependent serotonin transporter (Homo sapiens, UniProt P31645); experiment: Inhibition of human SERT expressed in CHOK1 cells incubated for 20 mins by [3H]-5-hydroxytryptamine uptake assay; assay type: cell-based, CHO-K1
Chain of Sodium-dependent serotonin transporter (P31645 whole entry): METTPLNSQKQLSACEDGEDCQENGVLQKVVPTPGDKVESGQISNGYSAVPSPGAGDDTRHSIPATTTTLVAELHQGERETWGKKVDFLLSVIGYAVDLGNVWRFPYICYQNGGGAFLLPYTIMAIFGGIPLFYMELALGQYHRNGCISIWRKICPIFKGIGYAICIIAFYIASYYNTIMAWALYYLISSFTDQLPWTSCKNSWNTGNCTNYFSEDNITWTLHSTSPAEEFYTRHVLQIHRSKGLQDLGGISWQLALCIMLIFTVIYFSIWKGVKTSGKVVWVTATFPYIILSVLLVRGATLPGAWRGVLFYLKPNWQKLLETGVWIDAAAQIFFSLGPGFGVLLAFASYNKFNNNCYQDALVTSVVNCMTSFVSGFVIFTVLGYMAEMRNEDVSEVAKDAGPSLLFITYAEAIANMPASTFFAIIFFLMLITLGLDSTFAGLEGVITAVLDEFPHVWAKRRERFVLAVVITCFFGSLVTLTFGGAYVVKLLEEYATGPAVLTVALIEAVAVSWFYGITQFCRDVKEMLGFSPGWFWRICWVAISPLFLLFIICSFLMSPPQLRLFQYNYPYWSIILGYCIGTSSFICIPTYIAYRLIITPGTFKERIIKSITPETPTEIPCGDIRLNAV
Procedure, shortened: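 CHO cells stably expressing human SERT, cultured in Ham/F12 plus 10% FBS, plated 3 × 10^5 cells/mL overnight. Buffer: 126 mM NaCl, 10 mM HEPES, glucose, 0.5% BSA; compound added at 10× then diluted, followed by [3H]-5-HT (200 nM stock). After 20 min, buffer removed, cells washed twice with PBS, radioactivity counted; IC50 and 95% CI from two experiments.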

CYP2D6 = CYP2D6 (Homo sapiens, UniProt P10635); experiment: Inhibition of CYP2D6 (unknown origin) at 10 uM; assay type: ADME
Chain of CYP2D6 (P10635 whole entry): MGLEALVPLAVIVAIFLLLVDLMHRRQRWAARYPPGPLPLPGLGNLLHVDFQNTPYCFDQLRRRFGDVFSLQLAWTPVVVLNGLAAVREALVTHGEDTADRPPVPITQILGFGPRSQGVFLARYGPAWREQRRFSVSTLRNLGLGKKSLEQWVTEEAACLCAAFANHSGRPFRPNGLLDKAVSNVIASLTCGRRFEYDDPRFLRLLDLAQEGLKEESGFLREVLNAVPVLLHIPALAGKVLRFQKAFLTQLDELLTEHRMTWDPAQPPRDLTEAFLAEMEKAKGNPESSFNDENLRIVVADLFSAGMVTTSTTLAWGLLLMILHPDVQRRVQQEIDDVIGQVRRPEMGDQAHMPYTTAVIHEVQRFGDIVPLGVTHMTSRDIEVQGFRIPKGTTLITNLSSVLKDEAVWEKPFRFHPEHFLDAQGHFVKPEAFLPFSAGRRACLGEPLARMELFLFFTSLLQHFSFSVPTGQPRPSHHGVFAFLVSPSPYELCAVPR

hERG (KCNH2) = hERG (KCNH2) (Homo sapiens, UniProt Q12809); experiment: Inhibition of human ERG at 10 uM
Chain of hERG (KCNH2) (Q12809 whole entry): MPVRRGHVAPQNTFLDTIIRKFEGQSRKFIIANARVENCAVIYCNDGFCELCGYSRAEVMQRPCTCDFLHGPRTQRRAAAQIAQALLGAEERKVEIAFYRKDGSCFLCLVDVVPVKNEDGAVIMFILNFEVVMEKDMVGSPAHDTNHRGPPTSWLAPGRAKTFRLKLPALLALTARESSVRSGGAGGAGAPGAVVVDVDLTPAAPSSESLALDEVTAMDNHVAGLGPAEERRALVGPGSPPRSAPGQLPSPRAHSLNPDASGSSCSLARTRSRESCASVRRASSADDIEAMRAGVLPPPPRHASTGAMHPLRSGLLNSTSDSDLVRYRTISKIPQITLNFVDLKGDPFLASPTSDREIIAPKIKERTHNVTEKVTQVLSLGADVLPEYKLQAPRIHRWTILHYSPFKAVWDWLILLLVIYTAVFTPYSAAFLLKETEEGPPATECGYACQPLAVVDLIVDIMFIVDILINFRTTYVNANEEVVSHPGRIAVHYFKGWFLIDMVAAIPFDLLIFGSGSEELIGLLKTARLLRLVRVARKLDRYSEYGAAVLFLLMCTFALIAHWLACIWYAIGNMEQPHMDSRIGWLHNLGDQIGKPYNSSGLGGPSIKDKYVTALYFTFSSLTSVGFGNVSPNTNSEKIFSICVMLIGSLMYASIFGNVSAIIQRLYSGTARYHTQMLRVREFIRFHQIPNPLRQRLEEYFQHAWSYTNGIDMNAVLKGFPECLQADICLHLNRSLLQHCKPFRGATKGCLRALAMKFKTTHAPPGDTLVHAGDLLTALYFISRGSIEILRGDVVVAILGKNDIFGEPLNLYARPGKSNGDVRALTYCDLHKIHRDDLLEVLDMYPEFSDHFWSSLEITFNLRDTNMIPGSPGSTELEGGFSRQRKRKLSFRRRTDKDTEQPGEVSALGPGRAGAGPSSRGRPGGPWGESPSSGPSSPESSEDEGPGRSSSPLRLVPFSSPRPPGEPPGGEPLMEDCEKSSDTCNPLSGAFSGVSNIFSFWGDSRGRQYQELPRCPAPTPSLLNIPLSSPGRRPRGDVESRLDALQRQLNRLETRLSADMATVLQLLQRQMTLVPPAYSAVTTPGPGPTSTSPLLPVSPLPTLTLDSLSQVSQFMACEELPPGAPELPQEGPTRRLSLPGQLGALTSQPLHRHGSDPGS

Rattus norvegicus [7] = experiment: Increase in urethral resistance in rat assessed as increase in leak point pressure at 0.3 to 3 mg/kg, iv measured 30 mins post dose by Evans blue dye based assay; assay type: functional, organism-based; conditions: Urethra
Rattus norvegicus [8] = experiment: Increase in urethral resistance in rat assessed as increase in leak point pressure at 1 to 10 mg/kg, sc measured 30 mins post dose by Evans blue dye based assay; assay type: functional, organism-based; conditions: Urethra

With `CC(=O)NC[C@@H]1CNCCO[C@H]1c1ccc(F)c(Cl)c1.O=C(O)/C=C/C(=O)O` the Ratio IC50 (Homo sapiens [1]) was greater than 76, the Occ (Rattus norvegicus [2]) was 1.7% and the IC50 [3] was greater than 1 µM. For the same molecule, the Ratio IC50 (Homo sapiens [4]) was greater than 76, the IC50 [5] was 0.013 µM and the IC50 [6] was greater than 1 µM.
For `OCC1(c2ccc(Cl)c(Cl)c2)CCCNCC1` (racemic), the Ratio IC50 (Homo sapiens [1]) was 17, the inhibition at 10 µM (CYP2D6) was 44% and the IC50 [3] was greater than 1 µM. For the same molecule, the Ratio IC50 (Homo sapiens [4]) was greater than 480, the IC50 [5] was 0.0021 µM and the IC50 [6] was 0.035 µM.
For `CC(=O)NC[C@@H]1CNCCO[C@H]1c1ccc(Cl)c(Cl)c1.O=C(O)/C=C/C(=O)O`, the inhibition at 10 µM (hERG (KCNH2)) was 15%, the Ratio IC50 (Homo sapiens [1]) was 450 and the Occ (Rattus norvegicus [2]) was -14%. For the same molecule, the IC50 [3] was 1.5 µM, the Ratio IC50 (Homo sapiens [4]) was 4400 and the IC50 [5] was 0.00033 µM. The IC50 [6] was 0.15 µM and the Activity (Rattus norvegicus [7]) was “Dose-dependent effect”.
`CC(=O)NCC[C@@H]1CNCCO[C@H]1c1ccc(Cl)c(Cl)c1` showed a Ratio IC50 (Homo sapiens [1]) of 35, an IC50 [3] greater than 1 µM and a Ratio IC50 (Homo sapiens [4]) greater than 170. The IC50 [5] was 0.0058 µM and the IC50 [6] was 0.2 µM.
Molecule `NC(=O)[C@@H]1CNCCO[C@H]1c1ccc(Cl)c(Cl)c1` has a Ratio IC50 (Homo sapiens [1]) of 15, an IC50 [3] greater than 10 µM and a Ratio IC50 (Homo sapiens [4]) greater than 190. The IC50 [5] was 0.052 µM and the IC50 [6] was 0.78 µM.
For `OC[C@@H]1CNCCO[C@@H]1c1ccc(Cl)c(Cl)c1`, the Ratio IC50 (Homo sapiens [1]) was 1.3, the inhibition at 10 µM (CYP2D6) was 58% and the IC50 [3] was greater than 1 µM. For the same molecule, the Ratio IC50 (Homo sapiens [4]) was greater than 120, the IC50 [5] was 0.0085 µM and the IC50 [6] was 0.011 µM.
`OC[C@H]1CNCCO[C@@H]1c1ccc(Cl)c(Cl)c1` gave a Ratio IC50 (Homo sapiens [1]) of 6.1, an inhibition at 10 µM (CYP2D6) of 45% and an IC50 [3] of 1.4 µM. For the same molecule, the Ratio IC50 (Homo sapiens [4]) was 230, the IC50 [5] was 0.0058 µM and the IC50 [6] was 0.036 µM.
In the case of `OC[C@]1(c2ccc(Cl)c(Cl)c2)CCNCCO1`, the Ratio IC50 (Homo sapiens [1]) is reported as 0.47, the inhibition at 10 µM (CYP2D6) is reported as 21% and the IC50 [3] is reported as greater than 10 µM. The Ratio IC50 (Homo sapiens [4]) was greater than 14, the IC50 [5] was 0.7 µM and the IC50 [6] was 0.33 µM.
`OC[C@@]1(c2ccc(Cl)c(Cl)c2)CCNCCO1` was tested, and the Ratio IC50 (Homo sapiens [1]) was 35, the inhibition at 10 µM (CYP2D6) was 23% and the IC50 [3] was greater than 10 µM. The Ratio IC50 (Homo sapiens [4]) was greater than 1800, the IC50 [5] was 0.0056 µM and the IC50 [6] was 0.2 µM.
In the case of `CN(C)C(=O)[C@@H]1CNCCO[C@H]1c1ccc(Cl)c(Cl)c1.Cl`, the Ratio IC50 (Homo sapiens [1]) is reported as 460, the Occ (Rattus norvegicus [2]) is reported as 68% and the IC50 [3] is reported as 0.07 µM. It also gave a Ratio IC50 (Homo sapiens [4]) of 91, an IC50 [5] of 0.00077 µM and an IC50 [6] of 0.35 µM.
For `CC(=O)NC[C@@H]1CNCCO[C@H]1c1ccc(C)c(Cl)c1`, the Ratio IC50 (Homo sapiens [1]) was 200, the IC50 [3] was greater than 1 µM and the Ratio IC50 (Homo sapiens [4]) was greater than 300. For the same molecule, the IC50 [5] was 0.0034 µM and the IC50 [6] was 0.68 µM.
With `CCOc1ccccc1O[C@@H](c1ccccc1)[C@@H]1CNCCO1` the Activity (Rattus norvegicus [8]) was “Active”.
In the case of `Cl.OC[C@@H]1CNCCO[C@H]1c1ccc(Cl)c(Cl)c1`, the Ratio IC50 (Homo sapiens [1]) is reported as 50, the Occ (Rattus norvegicus [2]) is reported as 68% and the inhibition at 10 µM (CYP2D6) is reported as 34%. For the same molecule, the IC50 [3] was 3.1 µM, the Ratio IC50 (Homo sapiens [4]) was 1800 and the IC50 [5] was 0.002 µM. For the same molecule, the IC50 [6] was 0.097 µM.
With `OCC1(c2ccc(Cl)c(Cl)c2)CCNCCO1` (racemic) the Ratio IC50 (Homo sapiens [1]) was 12, the inhibition at 10 µM (CYP2D6) was 19% and the IC50 [3] was greater than 10 µM. For the same molecule, the Ratio IC50 (Homo sapiens [4]) was greater than 590, the IC50 [5] was 0.017 µM and the IC50 [6] was 0.2 µM.
With `CNC(=O)[C@@H]1CNCCO[C@H]1c1ccc(Cl)c(Cl)c1` the Ratio IC50 (Homo sapiens [1]) was greater than 83, the IC50 [3] was greater than 1 µM and the Ratio IC50 (Homo sapiens [4]) was greater than 83. It also gave an IC50 [5] of 0.012 µM and an IC50 [6] greater than 1 µM.
Work on `CC(=O)NC[C@@H]1CNCCO[C@H]1c1ccc(Cl)c(F)c1.Cl` yielded a Ratio IC50 (Homo sapiens [1]) greater than 440, an Occ (Rattus norvegicus [2]) of -2.8% and an IC50 [3] greater than 1 µM. The Ratio IC50 (Homo sapiens [4]) was greater than 440, the IC50 [5] was 0.0023 µM and the IC50 [6] was greater than 1 µM.
Work on `OC[C@H]1CNCCO[C@H]1c1ccc(Cl)c(Cl)c1` yielded a Ratio IC50 (Homo sapiens [1]) of 20, an inhibition at 10 µM (CYP2D6) of 47% and an IC50 [3] greater than 1 µM. It also gave a Ratio IC50 (Homo sapiens [4]) greater than 170, an IC50 [5] of 0.006 µM and an IC50 [6] of 0.12 µM.
Work on `CC(=O)NC[C@@H]1CNCCO[C@H]1c1ccc(Cl)c(C)c1` yielded a Ratio IC50 (Homo sapiens [1]) of 150, an IC50 [3] greater than 1 µM and a Ratio IC50 (Homo sapiens [4]) greater than 300. It also gave an IC50 [5] of 0.0033 µM and an IC50 [6] of 0.48 µM.
